Compound activity from PubChem BioAssay.
Sampled rows, rich in hits. Any-hit rate of the full collection: about 4.6%.
OX1R antag-1: antagonists of human orexin 1 receptor (OX1R); O43613; OX1R-expressing cells, FRET antagonist read-out; inhibition, % at 6.6 µM; 330,000 compounds, 1.8% hits; in the data active means inhibition mostly above about 38%, no sharp cut-off; inactive means mostly below about 40%;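 further: 0% = agonist challenge alone and 100% = reference antagonist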
CHO parental Ca: counter-screen for OX1R antagonists: effect in parental CHO cells; parental CHO-K1, ATP-induced calcium, Fluo-8 fluorescence; inhibition, % at 5.6 µM; 330,000 compounds, 0.63% hits; AID 463079;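 active means inhibition above that plate's mean sample inhibition plus 3 SD, cut at about 26% in these data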;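 further: 0% = ATP-challenged DMSO wells and 100% = DMSO wells without ATP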
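Measured by: calcium-sensitive Fluo-8 fluorescence / Test system: CHO parental line / Controls: ATP-challenged DMSO wells low, unchallenged DMSO wells high / Measure: % inhibition / Compound: single nominal dose of 5.6 µM per compound / Replicates: single well per compound, no replicates / Reagent: ATP as calcium-mobilizing challenge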
GPR7 antagonist: human neuropeptides B/W receptor 1 antagonism; GPR7-expressing cells, fluorescence antagonist assay; 290,000 compounds, 1.1% hits; inhibition, % at 4.4 µM; in the data active means inhibition above about 16%, passing the limit was not always enough;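 further: cells stimulated with the agonist NPW; 0% = agonist with vehicle and 100% = vehicle without agonist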
TAAR1 agonist: agonists of human TAAR1 | Q96RJ0 | CHO RD-HGA16 TAAR1, Fluo-8 calcium fluorescence; vehicle wells 0%, saturating PEA agonist 100% | activation, % at 3 µM | 360,000 compounds, 0.99% hits | AID 624467;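 active means activation above the mean activation of all test compounds in the run plus 3 SD, cut at about 38% in these data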
Target sequence (Q96RJ0 whole entry, looked up): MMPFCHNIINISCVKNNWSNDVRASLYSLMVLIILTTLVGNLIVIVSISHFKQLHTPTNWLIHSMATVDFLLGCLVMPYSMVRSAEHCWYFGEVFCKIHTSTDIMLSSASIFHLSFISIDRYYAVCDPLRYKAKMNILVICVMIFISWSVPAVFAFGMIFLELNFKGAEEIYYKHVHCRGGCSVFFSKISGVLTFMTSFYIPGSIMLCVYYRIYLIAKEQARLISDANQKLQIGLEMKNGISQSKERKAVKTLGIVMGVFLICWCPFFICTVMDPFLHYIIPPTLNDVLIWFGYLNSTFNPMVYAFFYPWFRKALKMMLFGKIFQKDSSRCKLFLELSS
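Repeats: no replicates (n 1) | Material: CHO-derived RD-HGA16 cells with stable Gα16 and human TAAR1 | Technique: Kinetic Fluo-8 calcium fluorescence | Schedule: 17-24 h seeding, 75 min 37 °C dye, 30 min RT | Evaluation: % activation from peak over basal fluorescence ratio, DMSO-to-PEA scaled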
OX1R antag-2: blocks the human orexin 1 receptor. CHO/OX1R cells, Fluo-8 calcium fluorescence, orexin A. inhibition, % at 5 µM. 330,000 compounds, 0.43% hits. AID 434989;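 active means inhibition above its plate's threshold, mean inhibition of all tested compounds on the plate plus 3 SD, cut at about 37% in these data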;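 further: 0% = orexin A challenge wells and 100% = SB-334867-A antagonist wells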
TAAR1 antag: antagonists of human TAAR1 | 360,000 compounds, 1.5% hits | AID 624466 | CHO RD-HGA16 TAAR1, Fluo-8 calcium fluorescence, antagonist | inhibition, % at 3 µM | Q96RJ0;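 active means inhibition above a per-plate cutoff, the mean inhibition of test compounds on that plate plus 3 SD, cut at about 49% in these data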;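 further: 0% = DMSO plus EC80 beta-PEA response and 100% = DMSO alone without agonist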
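Test system: RD-HGA16 CHO cells with stable hTAAR1 and Gα16 / Probe or stimulus: EC80 β-phenethylamine stimulus / Times: seeding 17-24 h prior, 75-min 37 °C, 30-min RT dye loading / Detection: Fluo-8 calcium-sensitive fluorescence / Read-out basis: % inhibition scaled between DMSO and EC80 PEA controls / Repeats: singlicate, one well per test compound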
* = called active by the depositor; . = no result given.

SMILES	OX1R antag-1	CHO parental Ca	GPR7 antagonist	TAAR1 agonist	OX1R antag-2	TAAR1 antag
Cc1ccc(C(=O)Nc2ccccc2C(=O)NC(Cc2ccccc2)C(=O)O)cc1 (centres undefined)	6.6	-10.8	8.8	1.6	-5.2	6.6
Cn1c(=O)c2c(-c3ccccc3)n(-c3ccccc3Br)cc2n(C)c1=O	.	.	.	7.0	.	52.7*
O=C1[C@H](Cc2ccccc2)NCC=CC[C@H](c2ccco2)N1Cc1ccccc1	.	.	.	12.6	.	42.3
COc1ccc(S(=O)(=O)N2CCN(C(=O)c3cc(-c4ccc(Br)cc4)n[nH]3)CC2)cc1OC	15.5	23.2	-5.8	10.3	24.5	61.8*
Cc1cc(Cl)ccc1OCC(=O)Nc1ccncc1	16.0	49.5*	4.7	9.8	7.7	5.4
Cc1sc2ncnc(NC3CCN(Cc4ccccc4)CC3)c2c1C	21.9	7.9	-2.8	2.9	-20.4	-1.3
O=C(COC(=O)CNC(=O)C1CCCCC1)Nc1ccccc1Cl	4.7	-6.3	.	2.2	-14.9	-8.0
O=c1[nH]c(-[n+]2ccccc2)c(/C=N/N=C(\[O-])c2ccccc2)s1	41.4*	-6.2	-8.3	4.4	-9.7	-49.5
CCOC(=O)Cn1nc(-c2ccccc2)c2cnc3ccc(C)cc3c21	20.6	-7.0	0.2	3.9	-19.7	49.3*
O=C1CCC(C(=O)N(Cc2cccs2)C2(C(=O)NC3CCCCC3)CCCCC2)N1 (centres undefined)	6.7	-0.5	12.9	2.5	-9.7	1.9
Nc1ncncc1-c1ccc([N+](=O)[O-])cc1	63.3*	-1.5	18.5	1.1	0.1	-14.8
Cc1ccc(S(=O)(=O)NC(=O)C2(C)CCN2C(=O)Cc2cccs2)nc1 (centres undefined)	.	.	.	-0.1	.	1.6
Cc1nn(Cc2cccc(F)c2)c(C)c1NC(=O)c1ccc(COc2ccccc2Cl)cc1	14.9	6.1	2.4	4.8	14.3	101.4*
Cc1cc(C(=O)OC(C)C(=O)Nc2nc(-c3ccccc3)cs2)c(C)o1 (centres undefined)	24.8	-2.8	-7.8	-2.0	3.2	-3.2
COc1ccccc1NC(=O)Nc1nc(CC(=O)N2CCN(c3ccccc3)CC2)cs1	4.0	-12.7	.	13.5	-31.1	52.1*
Cn1c(Oc2ccccc2NCc2cc(Br)ccc2O)cc(=O)n(C)c1=O	32.0	-19.2	10.3	21.7	-1.2	-8.4
Cc1cc(C)n(CC(=O)N2CCCC(C(=O)c3cccc(OC(C)C)c3)C2)n1 (centres undefined)	15.5	-15.5	-8.9	4.4	-22.4	3.6
Cc1cccc(C(=O)NC2CCN(S(=O)(=O)c3ccc(F)cc3)CC2)c1	10.0	41.2*	17.1	-0.4	16.1	-3.5
N#CC1=C(N)Oc2cc3ccccc3cc2C1c1cccnc1 (centres undefined)	25.0	-16.8	2.9	7.4	-16.2	-14.3
O=C(Nc1ccc(/C=C/c2nc3ccccc3o2)cc1)c1c(F)cccc1F	35.8	-20.0	9.1	8.8	-26.4	52.7*
O=c1[nH]c2ccc(Cl)cc2c(-c2ccccc2)c1SC(=S)N1CCOCC1	35.5	-18.4	3.7	30.1	25.4	55.8*
CCCN(CC(=O)Nc1ccccc1OC)C(=O)Cc1ccc2c(c1)CCC2	48.4*	-28.0	.	.	0.0	.
O=S(=O)(NCC1CCCO1)c1ccc(-c2ccc(S(=O)(=O)NCC3CCCO3)cc2)cc1 (centres undefined)	20.6	40.7*	3.4	8.5	40.0*	16.3
C=CC[C@@H](CC(=O)N(CCO)Cc1ccccc1)C(=O)NC[C@@H](OC(=O)[C@@H](CC=C)Cc1ccc(F)cc1)c1ccccc1	7.3	-6.6	.	13.1	39.1	68.5*
OCCNc1ncnc2c1cnn2Cc1ccccc1	.	.	-8.6	1.6	.	6.7
N=c1c(C(=O)NCC2CCCO2)cc2c(=O)n3ccccc3nc2n1Cc1ccc(F)cc1 (centres undefined)	54.5*	9.5	9.3	-1.2	-27.7	-8.0
CC(C)n1cc(CN2CCC(Oc3ccc(C(=O)N4CCCC4)cc3)CC2)cn1	22.6	-2.9	-10.9	3.4	-8.3	-10.4
NC(=O)c1ccc(N2CCN(S(=O)(=O)c3ccccc3)CC2)c([N+](=O)[O-])c1	55.7	31.9	3.4	8.9	23.3	34.1
S=C(NCCc1ccc(Cl)cc1)Nc1ccc(Cl)cc1Cl	59.2	15.5	-0.9	1.8	6.5	49.5*
